# Measured values pooled from the literature.
# Compare with care: the assays were run in different laboratories.
# Target: Mitogen-activated protein kinase kinase kinase kinase 1 (MAP4K1, Homo sapiens, UniProt Q92918)
SMILES,assay,setting,quantity,value
CC(C)(O)[C@H]1CC[C@H](Nc2ccc3ncc(-c4cccc(C(F)(F)F)c4)n3n2)CC1,"enzyme activity, inhibitor",1 µM,remaining activity,79.6%
CCS(=O)(=O)c1cc2cc(C[C@](O)(CC(C)(C)c3ccc(F)cc3C(N)=O)C(F)(F)F)[nH]c2cn1,"cell-free assay, competition with immobilised ligand",1 µM,remaining binding,100%
COc1cc(Cl)c(C(=O)N[C@@H](CN[C@H]2CC[C@@H](N)CC2)Cc2ccc(C#N)cc2)cc1-c1ccc(CN[C@H](C)c2ccc(C)cc2)o1,"enzyme activity, inhibitor",1 µM,remaining activity,96%
CC/C(=N\NC(=O)NCc1cccc(O)c1)c1ccc(O)c(C)c1O,"enzyme activity, inhibitor",0.1 µM,inhibition,17.1%
O=C(Nc1cnn(-c2csc(C(=O)NC3COC3)c2)c1)Nc1ccccc1Cl,"enzyme activity, inhibitor",5 µM,remaining activity,132%
Cc1ccc(C(=O)Nc2ccc(CN3CCN(C)CC3)c(C(F)(F)F)c2)cc1C#Cc1cnc2cccnn12,"enzyme activity, inhibitor",23.5 nM,remaining activity,8.5%
COc1cc2nccc(Oc3ccc(NC(=O)c4c5n(n(-c6ccc(F)cc6)c4=O)CCCC5)cc3)c2cc1OC,"enzyme activity, inhibitor",0.1 µM,inhibition,11%
CC(=O)N1CCC(c2ccc(C(=O)NC(=N)N)cc2C(F)(F)F)CC1,"cell-free assay, competition with immobilised ligand",1 µM,remaining binding,100%
Cc1ccc(C(=O)NCc2ccsc2)cc1C#Cc1cn(C(C)C)c2ncnc(N)c12,"enzyme activity, inhibitor",1 µM,activity vs control,85%
Cc1sc(C(=O)NC2COC2)cc1-n1cc(NC(=O)Nc2c(F)cccc2Cl)cn1,"enzyme activity, inhibitor",10 µM,remaining activity,99.2%
Nc1ncnc2occ(-c3ccc(NC(=O)Nc4cc(C(F)(F)F)ccc4F)cc3)c12,"cell-free assay, inhibitor",20 µM,remaining signal,0.7%
CN1CC(Oc2cnc(C#N)cc2-c2ccn3nc(NC(=O)C4CC4)cc3c2)C1,"enzyme activity, inhibitor",1 µM,inhibition,4%
